Measured values: PMC5237706 (Acta Pharmaceutica Sinica. B, 2016)
Read-outs that look alike come from different tables or passages of the source. Blank lines part the entries; values can stand above or below the compound they belong to.

Tests used:
mitochondrial SOD = experiment: Mitochondrial SOD activity; assay type: biochemical, rat; settings: 10 μmol/L, 15 and 30 min
Method in brief: (§1)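 Energized liver mitochondria from male Wistar rats incubated with test compound (10 μmol/L) for 15 or 30 min. Then sonicated in 5 s pulses for 5 cycles. SOD, GSH-Px and CAT activities measured with commercial kits per instructions. Mean±SEM of three independent experiments.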

CAT = biological target: T1, CAT (Rattus norvegicus, UniProt P04762); experiment: Mitochondrial CAT activity; assay type: biochemical; settings: 10 μmol/L, 15 and 30 min
T1 sequence (P04762 1-527): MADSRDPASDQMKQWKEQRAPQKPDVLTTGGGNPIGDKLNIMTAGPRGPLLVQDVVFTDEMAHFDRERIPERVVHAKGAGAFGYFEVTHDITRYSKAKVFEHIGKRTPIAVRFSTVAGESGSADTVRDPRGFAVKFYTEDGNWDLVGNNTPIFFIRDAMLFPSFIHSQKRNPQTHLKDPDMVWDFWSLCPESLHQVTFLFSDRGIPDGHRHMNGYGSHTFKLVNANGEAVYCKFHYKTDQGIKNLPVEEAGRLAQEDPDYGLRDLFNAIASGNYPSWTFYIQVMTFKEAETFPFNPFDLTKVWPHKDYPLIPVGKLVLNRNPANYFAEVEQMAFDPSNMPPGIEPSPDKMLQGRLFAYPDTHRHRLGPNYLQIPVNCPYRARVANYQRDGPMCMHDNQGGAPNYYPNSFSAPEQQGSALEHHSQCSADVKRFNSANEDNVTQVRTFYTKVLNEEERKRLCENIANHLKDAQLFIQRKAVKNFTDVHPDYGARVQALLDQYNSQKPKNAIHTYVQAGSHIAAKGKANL
Method in brief: as §1

[1] = system: lipid peroxidation in the energized hepatic mitochondria; experiment: Mitochondrial lipid peroxidation induced by FeCl2/ascorbate; assay type: biochemical, rat; settings: for inhibition of lipid peroxidation at 6 μmol/L: Fig. 1B
Method in brief: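 Rat liver mitochondria (1 mg/mL, standard medium pH 7.4) with test compound (6 μmol/L). Peroxidation started with FeCl2 20 μmol/L/ascorbate 100 μmol/L and run 30 min. TCA-TBA-HCl stock plus 0.02% BHT added, then heated 15 min in a hot-water bath, cooled and centrifuged. A532 read; MDA calculated with ε532=1.5×10^5 mol/(L·cm). Three independent experiments.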

[2] = system: energized hepatic mitochondria (mPTP opening); experiment: Mitochondrial swelling; assay type: biochemical, rat; settings: Fig. 5B; for induction of mitochondrial swelling at 10 μmol/L: 10 μmol/L alone
Method in brief: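 Energized rat hepatic mitochondria (1 mg/mL) in sucrose/HEPES/glutamate/malate medium, pH 7.4. Swelling followed as apparent A540 change after adding test compound (concentration series; 10 μmol/L alone or with Ca2+ 0.1 μmol/L). CsA 1 μmol/L added to suspensions containing 20 μmol/L compound. […]; mean±SEM of three independent experiments.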

[3] = system: diploid human WI38 fibroblasts; experiment: Antiproliferative activity, SRB assay, WI38; assay type: cell-based
Method in brief: (§2)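 Cells seeded at 5×10^4/well and grown 24 h, then exposed to test compound (DMSO stock) for 24 h or 48 h. Processed by standard SRB method with absorbance at 540 nm. IC50 from log plot of percent of control vs concentration. HepG2 kept in RPMI 1640; L02 and WI38 in DMEM; all with 10% FBS, 1% penicillin–streptomycin, 37 °C, 5% CO2. TI = IC50 normal cells / IC50 HepG2.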

[4] = system: human hepatoma HepG2 cells; experiment: Antiproliferative activity, SRB assay, HepG2; assay type: cell-based; settings: for TI 24 h / TI 48 h: TI=IC50 L02 normal cell/IC50 HepG2 cancer cell
Method in brief: as §2

GSH-Px = experiment: Mitochondrial GSH-Px activity; assay type: biochemical, rat; settings: 10 μmol/L, 15 and 30 min
Method in brief: as §1

human hepatic L02 cells = experiment: Antiproliferative activity, SRB assay, L02; assay type: cell-based
Method in brief: as §2

[5] = system: H2O2 production in energized hepatic mitochondria; experiment: Mitochondrial H2O2 production; assay type: biochemical, rat; settings: DCFDA, Fig. 2B
Method in brief: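 DCFDA (8 μmol/L) added to energized rat hepatic mitochondria (1 mg/mL) in standard medium (sucrose 250, HEPES 10, glutamate 10, malate 5 mmol/L; pH 7.4). Test compound added; incubated 15 or 30 min in the dark at 25 °C. Fluorescence ex 485/em 521 nm, expressed as percent of control. Mean±SEM, three independent experiments.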

[6] = system: cyt c release from energized mitochondria; experiment: Cyt c release from mitochondria; assay type: biochemical, rat; settings: Fig. 7D

effect on CAT activity (CAT): did not alter
IC50 ([4]; read-out: IC50 HepG2 24 h, HepG2, 24 h, SRB): 25.4 ± 1.02 µM
IC50 ([4]; read-out: IC50 HepG2 48 h, HepG2, 48 h, SRB): 12.8 ± 0.87 µM
SMILES: CCCC[P+](c1ccccc1)(c1ccccc1)c1ccccc1 [ButylTPP]
effect on SOD activity (mitochondrial SOD): did not alter
inhibition of lipid peroxidation at 6 μmol/L [1]: ineffective
induction of mitochondrial swelling at 10 μmol/L [2]: triggered swelling
IC50 ([3]; read-out: IC50 WI38 24 h, WI38, 24 h, SRB): 179 ± 3.73 µM
IC50 ([3]; read-out: IC50 WI38 48 h, WI38, 48 h, SRB): 88.5 ± 3.95 µM
TI 24 h [4]: 4.76
TI 48 h [4]: 5.58
effect on GSH-Px activity (GSH-Px): did not alter
IC50 (human hepatic L02 cells; read-out: IC50 L02 24 h, L02, 24 h, SRB): 121 ± 9.97 µM
IC50 (human hepatic L02 cells; read-out: IC50 L02 48 h, L02, 48 h, SRB): 71.4 ± 6.64 µM
effect on endogenous H2O2 levels at 10 μmol/L [5]: did not affect
induction of cyt c release at 10 μmol/L [6]: had no effects

IC50 ([4]; Homo sapiens, HepG2, 24 h, read-out: IC50 HepG2 24 h, HepG2, 24 h, SRB): 201 ± 3.88 µM
IC50 ([4]; Homo sapiens, HepG2, 48 h, read-out: IC50 HepG2 48 h, HepG2, 48 h, SRB): 93 ± 1.35 µM
SMILES: O=C(O)/C=C/c1ccc(O)c(O)c1 [CaA, caffeic acid]
inhibition of lipid peroxidation at 6 μmol/L [1]: ineffective
effect on lipid peroxidation, various concentrations ([1]; Fig. 1A): no effect
mitochondrial swelling with Ca2+ ([2]; 10 μmol/L + 0.1 μmol/L Ca2+): failed to cause swelling
induction of mitochondrial swelling at 10 μmol/L [2]: neither MitoCA nor CaA induced swelling
IC50 ([3]; Homo sapiens, WI-38, 24 h, read-out: IC50 WI38 24 h): 281 ± 9.47 µM
IC50 ([3]; Homo sapiens, WI-38, 48 h, read-out: IC50 WI38 48 h): 198 ± 7.78 µM
TI 24 h [4]: 2.01
TI 48 h [4]: 1.68
IC50 (human hepatic L02 cells; Homo sapiens, L02, 24 h, read-out: IC50 L02 24 h): 403 ± 18.9 µM
IC50 (human hepatic L02 cells; Homo sapiens, L02, 48 h, read-out: IC50 L02 48 h): 156 ± 8.83 µM
induction of cyt c release at 10 μmol/L [6]: had no effects
